Screening results deposited in PubChem by several laboratories.
NTR1 agonist = activates human neurotensin receptor 1; actives 0.17% (n = 330,000); activation, % at 20 µM; NTR1-U2OS beta-arrestin-GFP spot imaging, agonist mode; P30989;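 active = activation at or above 40% of the spot to cytoplasm intensity ratio, with at least 20 cells analyzed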;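 note: 0% = DMSO without peptide and 100% = 100 nM NTR1 peptide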
MC4R barr agon = activates human MC4R beta-arrestin recruitment | P32245 | U2OS MC4R beta-arrestin complementation, luminescence; percent of melanotan II response, DMSO zero | activation, % at 8.9 µM | actives 0.98% (n = 360,000);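 active = activation above a per-plate cutoff, the mean activation of sample wells on that plate plus 3 SD, cut at about 8% in these data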
PG9 Ab binder = binds the HIV-1 gp120 antibody PG9; actives 0.43% (n = 360,000); AID 624416; inhibition, % at 6.7 µM; TR-FRET gp120-PG9 antibody binding; in the data active = inhibition above about 8.5%
MC4R antagonist = blocks human MC4R cAMP signaling; actives 0.48% (n = 360,000); P32245; AID 540295; MC4R-expressing cells, MTII-stimulated cAMP, LANCE TR-FRET; inhibition, % at 6.5 µM;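 active = inhibition above its plate's cutoff, the mean of tested wells on that plate plus 3 SD, cut at about 29% in these data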;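 note: 0% = Melanotan II alone and 100% = Melanotan II plus saturating MCL0020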
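Assay system: human MC4R-expressing U2OS cells; reagent: Melanotan II stimulation of cells; dosing: 6.5 µM single dose; timing: compound 30 min, challenge 1 h, detection 1 h; signal: TR-FRET cAMP assay; replicates: one well per compound, no replicates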
Rev-erbA mod = modulators of human Rev-erb alpha DNA binding; P20393; Rev-erbα–FITC-DNA binding, fluorescence polarization, 90 min; activity, % at 10 µM; actives 0.79% (n = 370,000);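 active = activity above about 14%, limit read from the data; passing the limit was not always enough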;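 note: 0% = DMSO wells with 35 nM protein and 100% = DMSO wells with 750 nM protein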
NR1D1 mod conf = Rev-erb alpha (human) modulation, hit confirmation; shares compounds with Rev-erbA mod; Rev-erb alpha FITC-DNA binding, fluorescence polarization, 90 min; activation, % at 25 µM; actives 61% (n = 3,000); AID 1259319;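 active = activation at or above a set limit, or at least 3 SD above the negative control mean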;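 note: 0% = 35 nM protein with DMSO and 100% = 750 nM protein high control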
RORg counter = affects RORgamma DNA binding in a Rev-erb alpha counter-screen; shares compounds with Rev-erbA mod; IC50, µM; actives 8% (n = 910); purified RORgamma protein-FITC-DNA binding, fluorescence polarization;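 active = Compounds whose fitted half-maximal concentration for disrupting protein-DNA binding is below 10 micromolar; the record names Rev-erb in its text, so the target is in doubt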
* hit, by the source's call. Sampled rows, rich in hits. Any-hit rate of the full collection: about 2.5%.

How did COc1ccc(NC(=O)CSc2nnc(-c3n[nH]c4c3CCC4)n2N)cc1OC do in these assays?
Rev-erbA mod: -4

What do the screens show for `CCOC(=O)c1sc(NC(=O)CSc2nc3c(cc2C#N)CCCCC3)c(C#N)c1C`?
NTR1 agonist: 4; MC4R barr agon: -2; PG9 Ab binder: 0; MC4R antagonist: 4; Rev-erbA mod: 30*; NR1D1 mod conf: 20*

Results for CC(C)(C)c1ccc(-c2nnc3sc(-c4ccccn4)nn23)cc1 ?
NTR1 agonist: 18; MC4R barr agon: 5; PG9 Ab binder: 4; MC4R antagonist: 1; Rev-erbA mod: 22*; NR1D1 mod conf: 21*

What do the screens show for `CC1(Cc2ccccc2OC(F)(F)F)C(=O)Nc2ccc(OC(F)(F)F)cc21` (stereo not drawn)?
MC4R barr agon: 6; PG9 Ab binder: 0; MC4R antagonist: 8; Rev-erbA mod: 73*; NR1D1 mod conf: 94*; RORg counter: >40

How did O=C(CN1C(=O)C2CCCCN2C(=O)c2ccccc21)N1CCCC1 (stereo not drawn) do in these assays?
Rev-erbA mod: -5

Results for Cc1cccc2cc(C#N)c(NCc3ccccc3)nc12 ?
NTR1 agonist: 2; MC4R barr agon: 0; PG9 Ab binder: 1; MC4R antagonist: -8; Rev-erbA mod: -1

How did CCN(CC)S(=O)(=O)c1ccc2[nH]cc(C(=O)NCCCN3CCCCC3C)c(=O)c2c1 (stereo not drawn) do in these assays?
NTR1 agonist: 1; MC4R barr agon: -1; PG9 Ab binder: -1; MC4R antagonist: -3; Rev-erbA mod: 27*; NR1D1 mod conf: 2

How did COc1ccc(Cn2cc(CN3[C@@H](Cc4ccccc4)COc4cc(Br)ccc4S3(=O)=O)nn2)cc1 do in these assays?
Rev-erbA mod: 5

Results for O=C(CSc1nc2c(c(C(F)(F)F)n1)CCc1ccccc1-2)NCc1ccccc1 ?
NTR1 agonist: 5; MC4R barr agon: 1; PG9 Ab binder: 0; MC4R antagonist: 6; Rev-erbA mod: 97*; NR1D1 mod conf: 40*; RORg counter: inactive

What do the screens show for `N#Cc1ccc(-c2nc3ccc(Br)cn3c2Cc2cccc(F)c2)cc1`?
PG9 Ab binder: 4; Rev-erbA mod: 2

What do the screens show for `O=c1[nH]c(/C=C/c2ccccn2)nc2ccccc12`?
NTR1 agonist: -1; MC4R barr agon: 1; PG9 Ab binder: -1; MC4R antagonist: 2; Rev-erbA mod: -2

Results for COc1cc(OC)cc(-c2c(Sc3ccccc3)c3cc(-c4ccc(OC)c(F)c4)ccc3n2C)c1 ?
PG9 Ab binder: 8; Rev-erbA mod: 21*; NR1D1 mod conf: 37*; RORg counter: >40

How did CCC[C@H]1[C@@H](NCc2cccs2)CC[C@@]23CCCN2C(=O)CCC[C@@H]13 do in these assays?
Rev-erbA mod: 21*; NR1D1 mod conf: 11*

What do the screens show for `COc1cccc(N=Cc2c(O)n(-c3cccc(C)n3)c(=O)c3ccccc23)c1`?
NTR1 agonist: 1; MC4R barr agon: -1; PG9 Ab binder: -1; MC4R antagonist: 7; Rev-erbA mod: -3

Results for O=C1OC(c2ccccc2)(c2ccccc2)c2ccsc21 ?
MC4R barr agon: -1; PG9 Ab binder: -2; MC4R antagonist: 11; Rev-erbA mod: 23*; NR1D1 mod conf: 20*

How did CCOC(=O)N1CCN(C(=O)C[C@H]2C[C@@]3(C(=O)OC)C(=C[C@H](C(C)C)O[C@@H]3C3CC3)N(Cc3cccc4ccccc34)C2=O)CC1 do in these assays?
Rev-erbA mod: -1

What do the screens show for `O=C(Nc1ccc(-c2nc3ccccc3s2)c(O)c1)C1=COCCO1`?
NTR1 agonist: 8; MC4R barr agon: 2; PG9 Ab binder: -2; MC4R antagonist: 7; Rev-erbA mod: 87*; NR1D1 mod conf: 12
